Measured values taken from ChEMBL document CHEMBL3297702, “Improving photodynamic inactivation of bacteria in dentistry: highly effective and fast killing of oral key pathogens with novel tooth-colored type-II photosensitizers” (J Med Chem, 2014).
The source made the active and inactive calls. The rule behind the calls is not given here.

How the values were obtained:
[1] = test system: Enterococcus faecalis; experiment: Toxicity in Enterococcus faecalis ATCC 29212 assessed as reduction of log10 CFU at 1 to 250 uM incubated for 10 secs under dark condition measured after 24 hrs by agar plating method; format: organism-based; settings: in vivo
Outline: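 Dark controls. Overnight BHI cultures (EF, SM, AN aerobic; AA anaerobic; 37 °C) were washed into PBS at 10^7–10^8 cells/mL. They were mixed 1:1 with photosensitizer at final 0–250 µM and incubated 10 s, 7.5 min or 15 min, then kept in the dark for 20, 40 or 120 s. Tenfold dilutions were plated: EF on Mueller-Hinton agar, aerobic 24 h; SM on BHI agar, aerobic 48 h; AN on blood agar, aerobic 48 h; AA on BHI agar, anaerobic 48 h; all at 37 °C. CFU were compared with untreated controls; medians of three independent experiments in triplicate.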

[2] = test system: Streptococcus mutans; experiment: Photodynamic inactivation of Streptococcus mutans ATCC 25175 assessed as reduction of log10 CFU at 1 uM incubated prior to irradiation with 25 j/cm'2 for 20 secs measured after 48 hrs by agar plating method (reference value: <1 no unit); format: functional
[3] = test system: Streptococcus mutans; experiment: Photodynamic inactivation of Streptococcus mutans ATCC 25175 assessed as reduction of log10 CFU at 1 uM incubated prior to irradiation with 50 j/cm'2 for 40 secs measured after 48 hrs by agar plating method (reference value: <1 no unit); format: functional
[4] = test system: Streptococcus mutans; experiment: Photodynamic inactivation of Streptococcus mutans ATCC 25175 assessed as reduction of log10 CFU at 1 uM incubated prior to irradiation with 150 j/cm'2 for 120 secs measured after 48 hrs by agar plating method (reference value: <1 no unit); format: functional
[5] = test system: Actinomyces naeslundii; experiment: Photodynamic inactivation of Actinomyces naeslundii T14V assessed as reduction of log10 CFU at 1 uM incubated prior to irradiation with 150 j/cm'2 for 120 secs measured after 48 hrs by agar plating method (reference value: <1 no unit); format: functional
Outline: (§1)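 A. naeslundii T14V grown overnight at 37 °C, shaken, aerobically in BHI broth. Harvested at stationary phase, resuspended in PBS to 10^7–10^8 bacteria/mL (OD600). Mixed 1:1 with PS (final 0–250 µM) or water, 10 s incubation, then blue photopolymerizer light (1260 ± 50 mW/cm2) or dark. Tenfold dilutions plated on blood agar, aerobic 37 °C 48 h, CFU counted; medians of three independent experiments in triplicate.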

[6] = test system: Actinomyces naeslundii; experiment: Photodynamic inactivation of Actinomyces naeslundii T14V assessed as reduction of log10 CFU at 5 uM incubated prior to irradiation with 25 j/cm'2 for 20 secs measured after 48 hrs by agar plating method (reference value: <1 no unit); format: functional; outline: as §1
[7] = test system: Actinomyces naeslundii; experiment: Photodynamic inactivation of Actinomyces naeslundii T14V assessed as reduction of log10 CFU at 5 uM incubated prior to irradiation with 50 j/cm'2 for 40 secs measured after 48 hrs by agar plating method (reference value: <1 no unit); format: functional; outline: as §1
[8] = test system: Actinomyces naeslundii; experiment: Photodynamic inactivation of Actinomyces naeslundii T14V assessed as reduction of log10 CFU at 100 uM incubated prior to irradiation with 25 j/cm'2 for 20 secs measured after 48 hrs by agar plating method (reference value: <1 no unit); format: functional; outline: as §1
[9] = test system: Actinomyces naeslundii; experiment: Photodynamic inactivation of Actinomyces naeslundii T14V assessed as reduction of log10 CFU at 100 uM incubated prior to irradiation with 50 j/cm'2 for 40 secs measured after 48 hrs by agar plating method (reference value: <1 no unit); format: functional; outline: as §1
[10] = test system: Aggregatibacter actinomycetemcomitans; experiment: Photodynamic inactivation of Aggregatibacter actinomycetemcomitans ATCC 43718 assessed as reduction of log10 CFU at 1 uM incubated prior to irradiation with 25 j/cm'2 for 20 secs measured after 48 hrs by agar plating method relative to control; format: functional, Y4
Outline: (§2)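 A. actinomycetemcomitans ATCC 43718 cultured overnight in BHI broth under anaerobic conditions, 37 °C with shaking. Stationary-phase cells were spun down, taken up in PBS to 10^7–10^8/mL, and combined 1:1 with PS (final 0–250 µM) or water. After 10 s they were irradiated at 1260 ± 50 mW/cm2 or kept dark. Serial dilutions went onto BHI agar, incubated anaerobically at 37 °C for 48 h, and CFU were scored. Results are medians from 3 experiments × triplicate versus untreated controls.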

[11] = test system: Aggregatibacter actinomycetemcomitans; experiment: Photodynamic inactivation of Aggregatibacter actinomycetemcomitans ATCC 43718 assessed as reduction of log10 CFU at 5 uM incubated prior to irradiation with 25 j/cm'2 for 20 secs measured after 48 hrs by agar plating method relative to control; format: functional, Y4; outline: as §2
[12] = test system: Aggregatibacter actinomycetemcomitans; experiment: Photodynamic inactivation of Aggregatibacter actinomycetemcomitans ATCC 43718 assessed as reduction of log10 CFU at 5 uM incubated prior to irradiation with 150 j/cm'2 for 120 secs measured after 48 hrs by agar plating method relative to control; format: functional, Y4; outline: as §2
[13] = test system: Aggregatibacter actinomycetemcomitans; experiment: Photodynamic inactivation of Aggregatibacter actinomycetemcomitans ATCC 43718 assessed as reduction of log10 CFU at 10 uM incubated prior to irradiation with 50 j/cm'2 for 40 secs measured after 48 hrs by agar plating method (reference value: <1 no unit); format: functional, Y4; outline: as §2
[14] = test system: Aggregatibacter actinomycetemcomitans; experiment: Photodynamic inactivation of Aggregatibacter actinomycetemcomitans ATCC 43718 assessed as reduction of log10 CFU at 10 uM incubated prior to irradiation with 150 j/cm'2 for 120 secs measured after 48 hrs by agar plating method relative to control; format: functional, Y4; outline: as §2
[15] = test system: Aggregatibacter actinomycetemcomitans; experiment: Photodynamic inactivation of Aggregatibacter actinomycetemcomitans ATCC 43718 assessed as reduction of log10 CFU at 100 uM incubated prior to irradiation with 150 j/cm'2 for 120 secs measured after 48 hrs by agar plating method relative to control; format: functional, Y4; outline: as §2
[16] = Stability of the compound in D2O at 90 degC after > 10 mins by NMR analysis; format: physicochemical
[17] = Stability of the compound in basic medium at 60 uM at pH > 9 after 5 to 30 mins by UV-vis spectra analysis; format: physicochemical
Outline: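 UV-Vis absorption spectra recorded in buffer solutions at different pH values after 5 and 30 min incubation.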

[18] = test system: Streptococcus mutans; experiment: Photodynamic inactivation of Streptococcus mutans ATCC 25175 assessed as reduction of log10 CFU at 1 to 250 uM preincubated for 10 secs followed by irradiation with 25 j/cm'2 for 20 secs measured after 48 hrs by agar plating method; format: functional
[19] = test system: Streptococcus mutans; experiment: Photodynamic inactivation of Streptococcus mutans ATCC 25175 assessed as reduction of log10 CFU at 1 to 250 uM preincubated for 10 secs followed by irradiation with 150 j/cm'2 for 120 secs measured after 48 hrs by agar plating method; format: functional
[20] = test system: Actinomyces naeslundii; experiment: Photodynamic inactivation of Actinomyces naeslundii T14V assessed as reduction of log10 CFU at 1 to 250 uM preincubated for 10 secs followed by irradiation with 150 j/cm'2 for 120 secs measured after 48 hrs by agar plating method; format: functional, organism-based; outline: as §1
[21] = test system: Aggregatibacter actinomycetemcomitans; experiment: Photodynamic inactivation of Aggregatibacter actinomycetemcomitans ATCC 43718 assessed as reduction of log10 CFU at 1 to 250 uM incubated prior to irradiation with 25 j/cm'2 for 20 secs measured after 48 hrs by agar plating method; format: functional; settings: Y4; outline: as §2

| Stability [16] | Stability [17] | SMILES | Activity [1] | log10cfu [2] | log10cfu [3] | log10cfu [4] | log10cfu [5] | log10cfu [6] | log10cfu [7] | log10cfu [8] | log10cfu [9] | log10cfu [10] | log10cfu [11] | log10cfu [12] | log10cfu [13] | log10cfu [14] | log10cfu [15] | Activity [18] | Activity [19] | Activity [20] | other results |
| --- | --- | --- | --- | --- | --- | --- | --- | --- | --- | --- | --- | --- | --- | --- | --- | --- | --- | --- | --- | --- | --- |
|  |  | C[N+](C)(CCO)CC1=Cc2cccc3cccc(c23)C1=O.[Cl-] | Non-toxic | <1 | <1 | <1 | <1 | <1 | <3 | > 5 | > 5 | <1 | <3 | >6 | <3 | >6 | >6 |  |  |  |  |
| Stable | Unstable | C[N+](C)(C)CC1=Cc2cccc3cccc(c23)C1=O.[Cl-] | Non-toxic |  |  |  |  |  |  |  |  |  |  |  |  |  |  | Active | Active | Active | Activity [21]: Active |
| Stable | Unstable | O=C1C(C[n+]2ccccc2)=Cc2cccc3cccc1c23.[Cl-] |  | <1 | <1 | <3 | <5 | <3 | <5 | > 5 | > 5 | <3 | <3 | >6 | >6 | >6 | >6 | Active | Active | Active | Activity [21]: Active |
